Source: PubChem
SUMO1-SIM PPI = modulators of human SUMO1-mediated protein-protein interactions | inhibition, % at 20 µM | hit rate 0.33% among 360,000 | SUMO1 binding to a labelled peptide, TR-FRET, 1 h; in the data active means inhibition above about 37%
Target sequence (P63165 whole entry, looked up): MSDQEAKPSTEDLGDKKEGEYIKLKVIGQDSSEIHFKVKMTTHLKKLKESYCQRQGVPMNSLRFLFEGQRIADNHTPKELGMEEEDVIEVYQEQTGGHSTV
Casp6 inh = inhibitors of human caspase-6. hit rate 0.53% among 350,000. inhibition, % at 12.5 µM. purified caspase-6, Z-VEID-R110 cleavage fluorescence. P55212. AID 686996;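 active means mean inhibition across replicates at least about 35%, with every replicate also reaching that limit, limit read from the data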
DNMT1 block = inhibitors of human DNMT1 | P26358 | DNMT1 molecular beacon, Hinp1I cleavage, fluorescence | inhibition (reported as % activation of signal), % at 10 µM | hit rate 0.83% among 360,000 | AID 588458; in the data active means inhibition above about 50%
LMPTP inh = blocks human LMPTP phosphatase; recombinant LMPTP-A, OMFP fluorogenic substrate, fluorescence intensity; inhibition, % at 20 µM; P24666; hit rate 0.22% among 360,000;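 active means compounds that cut the enzyme signal by at least half of the control window in the single-dose screen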
Target sequence (P24666 whole entry, looked up): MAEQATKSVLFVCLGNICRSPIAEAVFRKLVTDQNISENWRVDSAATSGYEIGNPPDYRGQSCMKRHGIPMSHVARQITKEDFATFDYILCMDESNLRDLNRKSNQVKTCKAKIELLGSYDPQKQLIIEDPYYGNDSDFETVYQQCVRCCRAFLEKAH
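Test system – LMPTP-A enzyme · Amount – LMPTP-A at 0.625 nM final in the reaction · Buffer or medium – Bis-Tris pH 6.0, DTT, detergent · Reagent – OMFP 400 µM · Doses – single 20 µM dose · Schedule – reaction 50 min, room temperature, dark · Detection – fluorescence intensity of OMFP turnover product · Evaluation – percent inhibition versus substrate-only and uninhibited controls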
STEP inh = STEP (human) phosphatase inhibition | P54829 | recombinant STEP, OMFP fluorogenic substrate, fluorescence | inhibition, % at 20 µM | hit rate 0.25% among 360,000;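 active means inhibition at 20 µM, scaled per plate between control wells, above about 37%, limit read from the data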
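Assay system: isolated STEP enzyme / Timing: 20 min at room temperature, dark / Doses: 20 µM, 1% DMSO / Technique: fluorescence intensity, excitation 480 nm, emission 540 nm / Reagent: fluorogenic phosphatase substrate OMFP at 25 µM final / Measure: percent inhibition scaled to no-enzyme and uninhibited-enzyme controls, plate-pattern corrected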
Scp1 inh = inhibitors of human Scp-1 phosphatase; hit rate 0.88% among 340,000; inhibition, % at 20 µM; Recombinant Scp1, phosphopeptide, malachite green phosphate absorbance; Q9GZU7;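 active means inhibition above about 50% at 20 µM, limit read from the data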
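Test system: SCP-1 catalytic domain; Buffer or medium: Acidic Tris acetate buffer with magnesium and detergent; Also added: Phosphorylated 17-residue peptide substrate; Compound: single 20 µM dose, 1% DMSO; Schedule: enzyme reaction 45 min at room temperature, colour 5 min, stabilisation 30 min; Signal: Phosphate-binding colour reagent, absorbance read at 630 nm.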
CASP1 counter = selectivity counter-screen: inhibitors of human caspase-1. shares compounds with Casp6 inh. 100 tested, under 10 active. AID 743289. purified caspase-1, Z-YVAD-R110 cleavage fluorescence. activity change, negative = inhibition, % at 35 µM;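 active means compounds lowering fluorescence whose fitted half-maximal concentration is no more than twice their top tested dose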
Each line names hits and unclear results; the compound was inactive in the other large screens (follow-up assays come after a bar, where shown). Most compounds without a hit are left out; they make up all but 1.7% or so of the library.

O=c1c(CO)cc(CO)cc(CO)c1O	Casp6 inh 70.8 | CASP1 counter inactive
N#Cc1c(NC(=S)NC(=O)c2ccccc2)sc2c1CCC2	none
CC(CCC(=O)O)C1CCC2C3CCC4C[C@H](O)CCC4(C)C3CC(=O)C12C (stereo not given in full)	none
Cc1[nH]nc(S(=O)CC(=O)O)c1[N+](=O)[O-] (stereo not given)	Casp6 inh 40.6 | CASP1 counter inactive
Nc1c(O)cccc1C(=O)O	Casp6 inh 56.3 | CASP1 counter inactive
CCc1cccc(NC(=O)Cn2c3[n+](c4ccc(C(F)(F)F)cc42)CCCCC3)c1	none
Oc1cc(NCCc2cccnc2)cc2cccnc12	Casp6 inh 48.8 | CASP1 counter inactive
O=C(CCO)c1ccc(O)cc1	Casp6 inh 75.3, Scp1 inh 69.0 | CASP1 counter inactive
O=C(NNC(=O)C1CCN(Cc2cccc(F)c2)CC1)c1cccc(Cl)c1	none (no result: Casp6 inh)
Cc1ccc(S(=O)(=O)N(Cc2cccc(F)c2)C(=O)N2CCN(C)CC2)cc1	none
